Measured values: ChEMBL document CHEMBL4513216, “Probing the Open Global Health Chemical Diversity Library for Multistage-Active Starting Points for Next-Generation Antimalarials” (ACS Infect Dis, 2020)

Assay: Toxicity liver stage against HepG2, at 10uM
Format: cell-based
Design: test concentration 10 uM, cell line HepG2-A16-CD81EGFP
Details: human, HepG2-A16-CD81EGFP cells; read-out: INHIBITION
Method in brief: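 Uninfected HepG2-A16-CD81EGFP cells, 3 × 10^3 per well, 1536-well, plated on prespotted compound at 10 μM final, parasite-free screening media added to match infected plates; puromycin 10 μM positive, DMSO 0.5% negative; run in parallel with 48 h PbLuc assay at 37 °C, 5% CO2; viability by CellTiter-Glo luminescence, normalized to controls.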

SMILES | cytotoxicity at 10 µM [%]
Cc1ccc(S(=O)(=O)n2ccn(C(=O)COc3ccccc3)c2=O)cc1 | 5.34
CN(C)C(=O)CN1C[C@H]2CCN(C(=O)c3ccccc3)CC[C@H]2S1(=O)=O | 9.1
CC(=O)NCC(=O)NC1CCc2c(ccc(=O)n2CC2CC2)C1 (configuration not stated) | 7.89
O=C(c1cocn1)N1CCC2(CC1)CC(OCC1CC1)CO2 (configuration not stated) | 10
O=C(NCc1ccccn1)[C@@H]1COC[C@H]2CNC[C@H]21 | 11.2
Cc1cccc(CNC(=O)c2cccnc2N)c1 | 11
CCCn1c(N2CCCC2)nc2c(C)nn(C)c2c1=O | 2.33
CNC(=O)c1nn(C)cc1NC(=O)C(C)n1ncc(Cl)c1C (configuration not stated) | 8.77
COc1cc(CN2CCC3(CC(Nc4ccncn4)C3)C2)cc(OC)c1 (configuration not stated) | -9.27
Cc1cccc(C2CCCN(C(=O)c3ccncc3)C2)n1 (configuration not stated) | 2.97
COCC(=O)N1CCCC1c1csc(Nc2cnccn2)n1 (configuration not stated) | -8.11
Cc1cnc(CC2COCCN(Cc3nccn3C)C2)cn1 (configuration not stated) | -2.25
O=C(C1CCCCC1)N1CCC(c2n[nH]c3nccnc23)CC1 | 4.05
Cc1noc(C)c1C(=O)N1CCC2(CC(N(C)c3ccncn3)C2)C1 (configuration not stated) | -5.94
Cc1ncncc1C(=O)N1CCCC(Cc2nccs2)C1 (configuration not stated) | -9.13
c1cncc(C2=NOC3(CCN(Cc4c[nH]c5ccccc45)CC3)C2)c1 | 9.49
COc1ccccc1-c1cc(C(=O)N2CCCC2)c2cnn(C)c2n1 | 9.4
CN(CC1CCOC1)c1ccc(Br)cn1 (configuration not stated) | 8.35
CC(C)C(C)NC(=O)Nc1cccn(C)c1=O (configuration not stated) | -7.48
Cc1nccn1-c1ccc(CNS(=O)(=O)N2CCCCC2C)cn1 (configuration not stated) | -11
CC(C)(C)CN(CCO)C(=O)Nc1cccc(N2CCNC2=O)c1 | -17.2

SMILES | cytotoxicity at 10 µM [%]
COC(=O)CN(C(=O)c1ccoc1)c1cccc(F)c1 | 5.42
Cc1cc(C(=O)NC2CCN(c3ncccc3C#N)CC2)on1 | 0.0456
CS(=O)(=O)NC(=O)c1cnc2c(cnn2C2CCCC2)c1 | 8.18
O=C(CN1CCN(c2ccccc2F)CC1)Nc1ccc(Cl)cn1 | 4.04
Cn1ccnc1COc1ccc(NC(=O)CCC2CCCO2)cc1 (configuration not stated) | 4.34
Cc1nc(CCNC(=O)C2CC(=O)N(C(C)C)C2)cs1 (configuration not stated) | 14.9
CCc1cc(CNCc2ccccc2N(C)C2CCN(C)CC2)on1 | -11.7
CCC1CN(C(=O)c2cnc(-c3cnn(C)c3)s2)CCO1 (configuration not stated) | 8.79
O=C(Cc1ccc(S(=O)(=O)C(F)F)cc1)N1CCC1 | -17
CS(=O)(=O)N1CCO[C@@H]2CN(C(=O)C3CCOC3)CC[C@@H]2C1 (some centres not stated) | -108
O=C1NCCO[C@H]2CN(C(=O)c3cccs3)CC[C@@H]12 | -107
CC(C)(CO)Nc1cc(-c2ccncc2)ncn1 | -0.89
Clc1ccccc1C1(c2ccnc(C3CC3)n2)CCNCC1 | 7.89
CC(C)Cc1cc(CNC(=O)c2cccc3c2NCCC3)no1 | -50.7
CC(C)c1cc(NCC2(CO)CCCC2)ncn1 | 11.9
COc1ccc(OCc2cc(C(=O)N3C[C@@H](C)O[C@@H](C)C3)n[nH]2)c(Cl)c1 | -4.28
CCn1c(CC2CCN(C(=O)c3ccnn3C)CC2)n[nH]c1=O | -51.1
O=C(CN1CCCCC1=O)N1CCC2(CC1)[C@H](O)C[C@@H]2O | -1.74
COCCN1CCC(c2nc3c([nH]2)CCCNC3=O)CC1 | 0.583
CN(Cc1cccnc1)C[C@H]1CC[C@@H](Cc2ccc3c(cnn3C)c2)O1 | 5.15
CCc1nnc(N2C[C@@H](NC(C)=O)[C@H](c3ccc(C)o3)C2)s1 | -54.5

SMILES | cytotoxicity at 10 µM [%]
COCCn1ccnc1CN(Cc1ccccn1)CC(C)C | 4.96
Cc1cc(NC(=O)CCn2cncn2)no1 | 2.89
Cc1cccc(C)c1OC1CN(Cc2cnn(C)c2)C1 | 7.97
CN1CCCN(C[C@H]2C[C@H](CO)CN(Cc3cccnc3N)C2)CC1 | -10.7
Cc1ccc(CN2CCN(Cc3ccc(N(C)C)nc3)CC2=O)cc1C | -2.43
Cc1cccnc1CN(C)CC1(O)CCCN(CC2CCCCC2)C1=O (configuration not stated) | -4.09
CC(C)c1cc(COCCC(=O)O)no1 | -6.5
CCC1CCCCN1Cc1ncc(C(C)(C)C)o1 (configuration not stated) | -3.48
Cc1nnc2n1CCN(C(=O)c1cc(C)n(-c3ccccc3)c1C)C2 | -4.94
Cc1ccc(C(=O)N2CCCCC2CNC(N)=O)cc1F (configuration not stated) | -6.56
COCCCN(C)C1CCCN(Cc2noc(C3CC3)n2)C1 (configuration not stated) | -15.4
CCN1CCN(C(=O)c2ccc(=O)n(C)c2)c2ccccc21 | -1.64
CN(CC1COc2ccccc2O1)C(=O)CCn1cncn1 (configuration not stated) | -7.36
CCOc1ccccc1OC1CCN(C(=O)c2cnns2)CC1 | -3.14
COc1ccc(COCC(O)CN2CCC(c3ccn[nH]3)CC2)cc1 (configuration not stated) | -0.975
CCOc1ncccc1NC(=O)NCC(O)c1ccc(OC)cc1 (configuration not stated) | -16.6
CN(Cc1ccc2c(c1)OCO2)C(=O)Cn1cccnc1=O | -3.96
NC(=O)C1CCN(C(=O)NCc2ccccc2-n2cccn2)CC1 | -11.1
Cc1nnc2n1CCN(CCOc1cccc(C#N)c1)C2 | -7.88
Cc1cccc(C(=O)N2CCC(c3n[nH]c(C4CC4)n3)CC2)c1 | -15.3
CCn1cnnc1CNC(=O)c1ccc(Cl)cc1I | -6.31

SMILES | cytotoxicity at 10 µM [%]
CCOc1cc(/C=C/c2ncc(C(=O)O)s2)cc(Br)c1OC | 7.59
CCOc1cccc(C(=O)N2CCN(c3nccc(OC)n3)CC2)c1 | 5.41
Cc1nn(C)c(C)c1CC(=O)N1CCCC(n2ccnc2)C1 (configuration not stated) | -11.5
COc1cccc(CCNC(=O)CN2CCN(C)CC2C)c1 (configuration not stated) | -16.7
CCc1ccc(O)c(C(=O)NC2CCN(S(=O)(=O)CC)CC2)c1 | 7.37
CCn1nc2c(cc1=O)CN(Cc1nc(-c3ccccn3)no1)CC2 | -5.13
Cc1cc(C)n(CC(=O)N2CCC(NS(=O)(=O)c3ccccc3)CC2)n1 | 4.59
Cn1cnnc1C1CCN(C(=O)CCCOc2ccccc2F)CC1 | -6.26
COCc1cccc(CNCc2c(C)nn(C)c2N(C)C)c1 | 1.08
Cc1ccc(C(=O)CN(C2=NCCCCC2)c2ccccc2)cc1 | 17.7
CCn1ncc2c1C(COC)N(C(=O)c1ccsc1)CC2 (configuration not stated) | -101
O=S(=O)(C1CC1)N1C[C@H]2CCC[C@@]2(COCc2ccccn2)C1 | 10.6
O=C(Cc1cccs1)N1C[C@@H]2COC[C@]2(COCc2cccnc2)C1 | -2.8
O=C(c1ccc(F)cc1)N1C[C@@H]2CCN(c3cccnc3)C[C@@H]2C1 | -78.4
O=C1N(c2cccnc2)CCC12CCCN(Cc1ccco1)C2 (configuration not stated) | -5.79
Fc1ccc(CN2C[C@@H](OCc3ccccn3)[C@H]3COC[C@H]32)cc1 | -98.9
Cc1cccc(COC2COC3(CCN(S(C)(=O)=O)CC3)C2)n1 (configuration not stated) | 8.98
Cn1nc(Cn2cccn2)c2c1CN(C1CCOCC1)C2 | 10.1
O=C(N1CCOCC1)N1C2CCC(O)(CC2)C1CN1CCOCC1 (configuration not stated) | -1.94
